Molecular target: T1, p300 (Homo sapiens, UniProt Q09472)
T1 sequence (Q09472 1284-1673 limits assumed): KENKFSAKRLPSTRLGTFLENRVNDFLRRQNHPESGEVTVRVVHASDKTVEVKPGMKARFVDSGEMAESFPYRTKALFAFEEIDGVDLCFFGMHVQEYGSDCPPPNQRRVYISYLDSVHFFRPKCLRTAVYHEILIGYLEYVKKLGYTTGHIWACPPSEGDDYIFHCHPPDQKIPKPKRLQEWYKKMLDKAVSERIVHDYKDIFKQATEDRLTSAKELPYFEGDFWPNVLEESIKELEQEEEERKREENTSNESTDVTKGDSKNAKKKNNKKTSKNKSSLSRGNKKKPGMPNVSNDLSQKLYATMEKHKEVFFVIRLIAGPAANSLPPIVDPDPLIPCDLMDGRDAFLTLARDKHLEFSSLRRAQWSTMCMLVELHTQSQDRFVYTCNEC
Experiment: radioactive acetyltransferase activity-based IC50 assay
Assay type: biochemical
Procedure, shortened: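 Test compounds came from a DNA-encoded peptide macrocycle library affinity selection against p300 using a poly-His/Ni-NTA magnetic bead binding system. They were resynthesized off-DNA, without the DNA tag, and tested for p300 inhibition in a radioactive acetyltransferase activity assay to derive IC50.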

- IC50: 5.2 µM
Structure (SMILES): CC(C)C[C@H]1NC(=O)[C@@H](NC(=O)CCc2cccc([N+](=O)[O-])c2)Cc2ccc(cc2)SC[C@@H](C(N)=O)NC(=O)CC2(CCCCC2)CNC1=O [Compound 33-C]

— paper PMC8179660 (Chemical Science, 2021)
